inhibition, Activity and logD data for 29 compounds are collected here from ChEMBL document CHEMBL1152488, “Synthesis and evaluation of pyrido[1,2-a]pyrimidines as inhibitors of nitric oxide synthases” (Eur J Med Chem, 2009).

The target in series [1] is T1, Nitric oxide synthase, inducible (Mus musculus) (UniProt P29477).
T1 sequence (whole entry): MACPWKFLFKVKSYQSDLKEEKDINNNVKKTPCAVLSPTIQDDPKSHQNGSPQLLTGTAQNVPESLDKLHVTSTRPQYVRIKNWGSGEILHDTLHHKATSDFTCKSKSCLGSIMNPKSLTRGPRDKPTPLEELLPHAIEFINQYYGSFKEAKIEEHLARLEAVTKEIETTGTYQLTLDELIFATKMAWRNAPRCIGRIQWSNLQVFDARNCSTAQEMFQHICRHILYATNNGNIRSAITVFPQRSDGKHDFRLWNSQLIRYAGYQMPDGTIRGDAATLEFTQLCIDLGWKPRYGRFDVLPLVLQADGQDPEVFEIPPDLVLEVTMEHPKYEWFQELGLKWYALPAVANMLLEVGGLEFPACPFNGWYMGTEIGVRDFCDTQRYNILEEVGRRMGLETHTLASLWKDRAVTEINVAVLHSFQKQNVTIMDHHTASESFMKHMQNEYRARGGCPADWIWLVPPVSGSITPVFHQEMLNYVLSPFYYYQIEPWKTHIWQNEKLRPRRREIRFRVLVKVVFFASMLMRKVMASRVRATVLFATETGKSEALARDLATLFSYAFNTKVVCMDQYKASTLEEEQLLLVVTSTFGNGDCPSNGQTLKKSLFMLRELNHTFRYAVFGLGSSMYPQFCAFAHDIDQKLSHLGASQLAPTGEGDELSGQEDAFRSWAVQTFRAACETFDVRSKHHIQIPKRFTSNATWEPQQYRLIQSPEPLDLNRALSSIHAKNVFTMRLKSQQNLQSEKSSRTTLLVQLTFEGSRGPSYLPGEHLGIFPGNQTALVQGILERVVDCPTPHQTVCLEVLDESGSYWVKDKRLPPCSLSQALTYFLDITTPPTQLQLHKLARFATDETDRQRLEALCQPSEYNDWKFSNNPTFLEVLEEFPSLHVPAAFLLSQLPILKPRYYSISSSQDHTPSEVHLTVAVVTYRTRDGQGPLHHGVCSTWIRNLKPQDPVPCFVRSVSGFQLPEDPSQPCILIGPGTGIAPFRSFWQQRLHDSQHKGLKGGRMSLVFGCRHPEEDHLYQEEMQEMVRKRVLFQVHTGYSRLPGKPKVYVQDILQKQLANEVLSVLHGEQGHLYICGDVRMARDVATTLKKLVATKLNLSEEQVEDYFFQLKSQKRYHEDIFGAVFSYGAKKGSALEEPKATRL
In words: Inhibition of iNOS in LPS and IFN-gamma-stimulated mouse RAW264.7 cells assessed as inhibition of nitrite accumulation at 100 uM after 15 hrs by Griess assay. It counts as cell-based. The procedure, abridged:
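RAW 264.7 macrophages seeded at 100,000 cells/well in RPMI 1640 with 5% FCS and grown 24 h. Stimulated with 40 U/ml γ-IFN and 50 ng/ml LPS, with compound at 100 µM in 1% DMSO, for 15 h at 37 °C. Supernatant nitrite measured with Griess reagent at 550 nm against an NaNO2 calibration; 6–8 determinations.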

Series [2] deals with T1, Nitric oxide synthase, inducible (Mus musculus). Description: Inhibition of mouse recombinant iNOS expressed in Escherichia coli assessed as conversion of [gamma-14C]L-arginine to [14C]L-citrulline at 100 uM by radioactive assay relative to control. More on the design: scale not given: the % may be the effect or the level left. The method in brief:
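Purified enzymes: rat nNOS from S. cerevisiae, murine iNOS and bovine eNOS from E. coli. Reaction 5 min at 37 °C in 50 mM Hepes pH 7.4 with DTT, 1 mM NADPH, H4B, FAD, FMN, [14C]L-arginine (2.5 µM L-arginine) and 100 µM compound in 1% DMSO. nNOS/eNOS also got 1 mM CaCl2 and CaM, which iNOS lacked. [14C]citrulline isolated on Dowex and counted by scintillation; % of DMSO control, n=3.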

Series [3] has as its target T2, Nitric oxide synthase 3 (Bos taurus) (UniProt P29473).
T2 sequence (whole entry): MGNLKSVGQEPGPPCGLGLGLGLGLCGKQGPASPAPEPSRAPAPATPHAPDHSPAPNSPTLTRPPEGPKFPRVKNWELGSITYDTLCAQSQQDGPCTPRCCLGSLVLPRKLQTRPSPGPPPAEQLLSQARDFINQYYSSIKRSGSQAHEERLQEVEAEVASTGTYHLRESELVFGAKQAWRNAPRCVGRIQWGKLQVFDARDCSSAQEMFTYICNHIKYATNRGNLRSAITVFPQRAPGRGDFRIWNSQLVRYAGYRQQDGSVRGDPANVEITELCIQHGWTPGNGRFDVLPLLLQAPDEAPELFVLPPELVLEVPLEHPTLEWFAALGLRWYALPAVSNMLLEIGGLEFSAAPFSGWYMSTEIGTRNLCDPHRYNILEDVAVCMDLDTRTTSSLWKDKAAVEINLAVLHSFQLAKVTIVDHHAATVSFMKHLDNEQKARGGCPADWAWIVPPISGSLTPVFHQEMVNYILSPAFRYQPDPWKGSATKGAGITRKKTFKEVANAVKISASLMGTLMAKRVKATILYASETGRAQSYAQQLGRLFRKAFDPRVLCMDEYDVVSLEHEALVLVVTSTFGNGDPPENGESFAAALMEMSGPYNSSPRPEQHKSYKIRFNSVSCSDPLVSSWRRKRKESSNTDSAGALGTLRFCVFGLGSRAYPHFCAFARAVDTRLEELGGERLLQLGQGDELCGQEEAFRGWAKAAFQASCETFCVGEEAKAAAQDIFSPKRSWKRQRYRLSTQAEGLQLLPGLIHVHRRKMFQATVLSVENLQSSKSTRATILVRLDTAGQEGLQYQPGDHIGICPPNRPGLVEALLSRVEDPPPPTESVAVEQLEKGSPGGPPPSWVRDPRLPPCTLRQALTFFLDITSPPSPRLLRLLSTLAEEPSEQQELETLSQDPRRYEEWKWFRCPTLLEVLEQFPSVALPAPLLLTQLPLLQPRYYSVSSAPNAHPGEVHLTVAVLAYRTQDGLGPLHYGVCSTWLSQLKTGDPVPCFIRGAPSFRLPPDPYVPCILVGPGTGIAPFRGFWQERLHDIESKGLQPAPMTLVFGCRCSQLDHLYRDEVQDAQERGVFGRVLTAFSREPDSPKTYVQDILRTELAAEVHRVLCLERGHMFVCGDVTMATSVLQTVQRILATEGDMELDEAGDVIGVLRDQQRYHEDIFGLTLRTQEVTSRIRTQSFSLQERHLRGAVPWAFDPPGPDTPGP
In words: Inhibition of bovine eNOS expressed in insect Sf9 cells assessed as residual activity at 100 uM by Griess assay relative to control. The procedure, abridged:
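Bovine eNOS from Sf9 cells. Reaction: triethanolamine buffer pH 7.5, 0.5 mM Ca2+, 10 µg/ml CaM, 10 µM H4B, FAD, FMN, 0.5 mM NADPH, 1 mM L-arginine, with 100 µM compound, 20 min at 37 °C. After NADPH removal by LDH/pyruvate, nitrite measured by Griess at 543 nm. Expressed as % residual activity versus 1% DMSO control, 5 experiments.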
(In general: Griess reagent forms a coloured azo dye with nitrite.)

Series [4] in a line: Lipophilicity, log D at pH 7.4 by HPLC method. The note with it: buffer.

In the case of `COc1ccc(C(=O)C2CN=C3C=C(C)C=CN3C2)cc1F.[O-][Cl+3]([O-])([O-])O` (stereo not drawn), the inhibition in series [1] was determined as 64%. Moreover, in series [2], the Activity was 45%.
As for `CC1=CC=CC2=NCC(C(=O)c3ccc(Br)cc3)CN12` (stereo not drawn), the Activity in series [3] came out at 93%.
Consider `CCSC(=N)N`, for which the Activity in series [3] came to 27%.
Turning to `O=C(c1ccc(Cl)c(Cl)c1)C1CN=C2C=CC=CN2C1.[O-][Cl+3]([O-])([O-])O` (stereo not drawn), the Activity in series [3] came out at 83%; in series [2] it was 85%. In series [1], the inhibition came out at 59%. The compound further had a pH-dependent lipophilicity (logD) in series [4] of 1.8.
With `COc1ccc2cc(C(=O)C3CN=C4C=C(C)C=CN4C3)ccc2c1` (stereo not drawn), the Activity in series [3] amounted to 80%.
Consider `CC1=CC2=NCC(C(=O)c3ccc(Br)cc3)CN2C=C1` (stereo not drawn), for which the Activity in series [3] was 72%.
As to `CC1=CC2=NCC(C(=O)c3ccc(Cl)cc3)CN2C=C1` (stereo not drawn), in series [3], the Activity came to 20%.
In the case of `CC(=N)NCc1cccc(CN)c1`, the Activity in series [3] came to 107%.
Turning to `CC1=CC2=NCC(C(=O)c3ccc(-c4ccc(Br)cc4)cc3)CN2C(C)=C1` (stereo not drawn), the Activity in series [2] stood at 35%.
Turning to `CC1=CC2=NCC(C(=O)c3ccc(-c4ccc(C#N)cc4)cc3)CN2C=C1.Cl` (stereo not drawn), the inhibition in series [1] amounted to 82%. For the same compound, the Activity in series [2] turned out to be 18%.
The corresponding values for `CC1=CC2=NCC(C(=O)c3ccc(OCc4ccc(Cl)cc4)cc3)CN2C=C1.[O-][Cl+3]([O-])([O-])O` (stereo not drawn) are 92% and 25%.
As for `CCCNC(=N)NCCC[C@H](N)C(=O)O`, the Activity in series [3] worked out at 93%.
Consider `CC1=CC2=NCC(C(=O)c3ccc(OCc4ccc(Br)cc4)cc3)CN2C=C1.Cl` (stereo not drawn), for which the inhibition in series [1] is 96%. Further, the Activity in series [2] was found to be 62%.
For the compound `O=C(c1ccc2ccccc2c1)C1CN=C2C=CC=CN2C1` (stereo not drawn), in series [3], the Activity turned out to be 80%.
For the compound `CC1=CC=CC2=NCC(C(=O)c3ccc(F)cc3)CN12.[O-][Cl+3]([O-])([O-])O` (stereo not drawn), the Activity came out at 41% in series [3] and 66% in series [2]. Moreover, the inhibition in series [1] was found to be 44%.
`CC1=CC2=NCC(C(=O)c3ccc(F)cc3)CN2C=C1` (stereo not drawn): the Activity in series [3] was 37%.
The same measure, in the same setting: the figure for `O=C(c1ccc(Br)cc1)C1CN=C2C=CC=CN2C1` (stereo not drawn) is 86%; for `CC1=CC2=NCC(C(=O)c3ccc(-c4ccccc4)cc3)CN2C=C1` (stereo not drawn) it is 17%.
Consider `COc1ccc(-c2ccc(C(=O)C3CN=C4C=C(C)C=CN4C3)cc2)cc1.Cl` (stereo not drawn), for which, in series [1], the inhibition was 96%. Moreover, the Activity in series [2] turned out to be 13%.
In the case of `CC1=CC2=NCC(C(=O)c3ccc4cc(C)ccc4c3)CN2C=C1.[O-][Cl+3]([O-])([O-])O` (stereo not drawn), the Activity in series [3] is 49%; in series [2] it was 13%. Also, in series [1], the inhibition is 86%.
With `CC1=CC2=NCC(C(=O)c3ccc4cc(C)ccc4c3)CN2C(C)=C1.[O-][Cl+3]([O-])([O-])O` (stereo not drawn), in series [1], the inhibition came out at 89%. For the same compound, the logD in series [4] is 2.2. In series [2], the Activity came to 28%.
`CC1=CC=CC2=NCC(C(=O)c3ccc4ccccc4c3)CN12` (stereo not drawn): the Activity in series [3] amounted to 75%.
`CC1=CC2=NCC(C(=O)c3ccc4ccccc4c3)CN2C=C1` (stereo not drawn): in series [3], the Activity is 50%. The logD in series [4] is 1.7.
Turning to `N=C(NCCC[C@H](N)C(=O)O)N[N+](=O)[O-]`, in series [2], the Activity worked out at 15%.
Take `CC1=CC=CC2=NCC(C(=O)c3ccc(C)cc3)CN12.[O-][Cl+3]([O-])([O-])O` (stereo not drawn): the figures for the Activity in series [3] and in series [2] were 101% and 66%, respectively. Further, the inhibition in series [1] stood at 72%. The compound also came in with a pH-dependent lipophilicity (logD) in series [4] of 1.6.
For `CC1=CC2=NCC(C(=O)c3ccccc3)CN2C=C1` (stereo not drawn), in series [3], the Activity was 40%.
For `COc1ccc(C(=O)C2CN=C3C=CC=C(C)N3C2)cc1OC.[O-][Cl+3]([O-])([O-])O` (stereo not drawn), the values for the Activity in series [3] and in series [2] were 90% and 91%, respectively. Besides, the inhibition in series [1] worked out at 70%. Further, in series [4], the log distribution coefficient (logD) came out at 1.5.
As for `CC1=CC2=NCC(C(=O)c3ccc(-c4ccc(Br)cc4)cc3)CN2C=C1.[O-][Cl+3]([O-])([O-])O` (stereo not drawn), the inhibition in series [1] was 98%. Besides, the logD in series [4] worked out at 2.7. Besides, the Activity in series [2] is 19%.
As to `CC1=CC2=NCC(C(=O)c3ccc(OCc4ccc(C#N)cc4)cc3)CN2C=C1.[O-][Cl+3]([O-])([O-])O` (stereo not drawn), the inhibition in series [1] was 93%. Moreover, the Activity in series [2] came out at 30%.

For orientation: inhibition means the change of the read-out against control, counted positive when it falls. Usually logD stands for the decadic logarithm of the distribution of all forms, ionised or not, between an organic phase and buffer at a given pH.
